# Data: ChEMBL document CHEMBL4732121, “Imidazo[1,2-a]quinoxalines for melanoma treatment with original mechanism of action” (Eur J Med Chem, 2021)
# System: A-375
# Assay: Antiproliferative activity against human A-375 cells assessed as reduction in cell viability measured after 96 hrs by MTT assay
# Assay type: functional, cell-based
# Settings: Homo sapiens, A-375, 96 h
# Outline: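 A375 cells in RPMI-1640 with 10% heat-inactivated FBS, 2 mM L-glutamine and antibiotics, 37°C, 5% CO₂. Seeded at 5000 cells/well and attached overnight, then exposed to 10⁻⁵–3.2.10⁻⁹ M in 0.15% DMSO/medium for 96 h. MTT at 0.5 mg/ml final for 4 h, formazan dissolved in 10% SDS/0.01 M HCl, OD 570 nm. At least three experiments in triplicate; IC50 from sigmoidal dose–response curves.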
row,Structure (SMILES),IC50 [µM]
1,COc1ccc(-c2cnc3c(N(C)C)nc4ccccc4n23)cc1OC,0.414
2,NCCNc1nc2ccccc2n2c(-c3ccc(O)c(O)c3)cnc12,1.28
3,CNc1nccn2c(-c3ccc(OC)c(OC)c3)cnc12,> 10
4,NCCCNc1nc2ccccc2n2c(-c3ccc(O)c(O)c3)cnc12,5.59
5,NCCCCCCNc1nc2ccccc2n2c(-c3ccc(O)c(O)c3)cnc12,5.69
6,COc1ccc(-c2cnc3c(N4CCN(C(=O)OC(C)(C)C)CC4)nc4ccccc4n23)cc1OC,> 10
7,CNc1nc2ccc(C(F)(F)F)cc2n2c(-c3ccc(O)c(O)c3)cnc12,> 10
8,CNc1nc2cc(C(F)(F)F)ccc2n2c(-c3ccc(O)c(O)c3)cnc12,6.91
9,COc1ccc(-c2cnc3c(NCCCNC(=O)OC(C)(C)C)nc4ccccc4n23)cc1OC,> 10
10,COc1ccc(-c2cnc3c(NCCCCCCNC(=O)OC(C)(C)C)nc4ccccc4n23)cc1OC,> 10
11,COc1ccc(-c2cnc3c(OC)nc4ccccc4n23)cc1OC,2.93
12,COc1ccc(-c2cnc3c(N)nccn23)cc1OC,> 10
13,COc1ccc(-c2cnc3c(NCCNC(=O)OC(C)(C)C)nc4ccccc4n23)cc1OC,> 10
14,Oc1ccc(-c2cnc3c(O)nc4ccccc4n23)cc1O,> 10
